Test [1] can be described thus: Her2 expression decrease, cell viability multiplex – SKBR3 breast tumor cells, AlphaScreen, ATP viability, primary screen (AID 461;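 active means Her2 level under about 52% in both replicate screens, with viability over 70% of control, limit read from the data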;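 on Her2 level: lower value means less Her2 protein in the cells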;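 on viability: percent of carrier control wells set as 100% viability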). The settings on record: SKBR3 Her2 protein level, 18-24 h, measured here: SKBR3 viability, ATP luminescence, at 10 µM. A general note: In Alpha technology, singlet oxygen from a donor bead excites a nearby acceptor bead.
In test [2] the target is Receptor tyrosine-protein kinase erbB-2 (Homo sapiens) (UniProt P04626). The test is described as above. The settings on record: 18-24 h, at 10 µM, stronger effect = lower value.
Chain of Receptor tyrosine-protein kinase erbB-2 (Homo sapiens) (P04626 whole entry, looked up): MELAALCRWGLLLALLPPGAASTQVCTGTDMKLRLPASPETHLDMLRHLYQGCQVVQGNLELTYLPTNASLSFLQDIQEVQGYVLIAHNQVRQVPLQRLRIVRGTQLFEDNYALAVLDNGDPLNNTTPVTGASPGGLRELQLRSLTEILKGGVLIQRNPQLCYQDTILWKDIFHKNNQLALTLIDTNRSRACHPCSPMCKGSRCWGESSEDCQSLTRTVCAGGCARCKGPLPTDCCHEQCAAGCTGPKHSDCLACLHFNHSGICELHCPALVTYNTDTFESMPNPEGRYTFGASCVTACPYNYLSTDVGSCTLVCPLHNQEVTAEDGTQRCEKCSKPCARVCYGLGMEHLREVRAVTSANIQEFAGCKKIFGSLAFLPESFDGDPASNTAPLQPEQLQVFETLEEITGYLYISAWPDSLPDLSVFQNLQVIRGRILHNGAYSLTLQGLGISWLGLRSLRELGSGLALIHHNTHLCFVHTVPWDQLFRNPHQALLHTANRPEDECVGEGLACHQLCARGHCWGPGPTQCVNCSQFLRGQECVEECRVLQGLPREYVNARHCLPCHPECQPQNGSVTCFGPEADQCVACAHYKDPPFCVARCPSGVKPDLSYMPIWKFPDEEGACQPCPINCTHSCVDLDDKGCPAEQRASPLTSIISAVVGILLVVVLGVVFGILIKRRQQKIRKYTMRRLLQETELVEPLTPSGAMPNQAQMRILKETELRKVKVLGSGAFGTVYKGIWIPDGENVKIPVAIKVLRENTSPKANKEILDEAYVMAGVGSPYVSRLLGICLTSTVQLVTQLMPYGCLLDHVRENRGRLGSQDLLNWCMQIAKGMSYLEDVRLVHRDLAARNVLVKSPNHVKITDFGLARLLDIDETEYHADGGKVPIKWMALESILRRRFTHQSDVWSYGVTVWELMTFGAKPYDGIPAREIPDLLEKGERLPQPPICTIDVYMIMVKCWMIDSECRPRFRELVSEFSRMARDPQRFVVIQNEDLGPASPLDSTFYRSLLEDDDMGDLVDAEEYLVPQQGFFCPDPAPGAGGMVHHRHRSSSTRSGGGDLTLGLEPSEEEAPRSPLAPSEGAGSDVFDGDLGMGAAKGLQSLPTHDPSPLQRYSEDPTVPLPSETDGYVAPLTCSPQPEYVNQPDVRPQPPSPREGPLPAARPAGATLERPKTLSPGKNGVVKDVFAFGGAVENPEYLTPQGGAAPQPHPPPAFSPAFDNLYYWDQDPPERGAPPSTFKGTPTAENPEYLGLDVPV
Test [3] in a line: reduced viability of SK-BR-3 breast cancer cells – cell-based, 24 h, human, pilot screen (AID 572).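 Further: compound exposure lasted between 18 and 24 h rather than exactly 24 h; 100% = carrier-treated control wells.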 Conditions: SK-BR-3 viability, CellTiter-Glo luminescence, at 10 µM, stronger effect = lower value. (In general: ATP-based viability assays read luminescence as a measure of living cells.)
A short description of test [4]: HUVEC growth inhibition – cell-based, human, primary screen (AID 575;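 active means viability at or below 30% in both replicate assays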;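 further: 100% = median of untreated cell wells with 0.1% DMSO on each plate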). The settings on record: HUVEC proliferation, CellTiter-Glo luminescence, 72 h; at 10 µM; stronger effect = lower value. The gist of the method:
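Assay system: Primary human umbilical vein endothelial cells | Quantity: 1250 cells per well | Medium: Supplemented EBM, 2% fetal bovine serum | Detection: CellTiter-Glo luminescence measuring cellular ATP | Read-out: % viability vs DMSO wells | Plate: Collagen-coated 384-well format | Times: 72 h exposure, 37 °C, 5% CO2, 30 min RT equilibration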

Test [5] can be described thus: H69AR cell proliferation blockers – human, duplicate replicates, primary screen (AID 580;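 active means viability at or under a set limit in both replicates, limit being median viability minus 3 SD, cut at about 48% in these data, passing the limit was not always enough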;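 further: 100% = mean luminescence of untreated wells and 0% = no signal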). Conditions: H69AR lung tumor cells viability, ATP luminescence, 72 h; at 10 µM; stronger effect = lower value.
Test [6] can be described thus: MRP1 drug-resistance reversers in H69AR cells – cell-based, doxorubicin co-treatment, pilot screen (AID 601;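 active means viability loss from added drug above about 55%, and viability with drug at most 40%, in both replicates, limit read from the data, passing the limit was not always enough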). Conditions: CellTiter-Glo, 72 h, at 10 µM; for differential viability (reversal): stronger effect = higher value.
Test [7] is described as follows: yeast transport mutant growth inhibition pilot in 384-well plates, post-Golgi transport modulator project (AID 636; in the data active means inhibition above about 31%). Conditions: absorbance 615 nm, about 18 h, stronger effect = higher value.
Test [8] can be described thus: growth suppression of yeast trafficking mutant, preliminary HTS, modulators of trafficking downstream of Golgi apparatus project, 1536-format plate, OD 615 nm (AID 637; in the data active means inhibition above about 30%). The settings on record: yeast transport mutant growth, absorbance 615 nm, 18 h; stronger effect = higher value.
[9] abbreviates: H69AR cells + 2 uM doxorubicin, measured here: viability with 2 uM doxorubicin, stronger effect = lower value.
Where [10] appears, read: H69AR cells, compound alone cytotoxicity.

Broadly, the viability is a read-out of living cells in per cent, often relative to untreated cells. As usually defined, the inhibition is the relative decrease from the control value, in per cent.

Structures are written as SMILES. Activity calls are given as the source filed them.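 How the source made its calls, unless noted: active means viability at or below 10% of carrier control in both of two separate runs; inconclusive means viability at or below 10% in only one of the two runs; inactive means the rest.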

In the case of `O=C(CCn1nc(-c2ccccc2)ccc1=O)N1CCCC1`, the viability in test [1] was 97%; in test [3], 97% (inactive); in test [4], 114% (inactive); in test [5], 94.4% (inactive); in test [6] (setting [9]), 94.9%; in test [6] (setting [10]) it was 94.4%. The Her2 level in test [2] was 96% (inactive). Moreover, in test [6] (H69AR cells + 2 uM doxorubicin), the differential viability (reversal) was -0.505% (inactive). In addition, the figures for the inhibition in test [7] and in test [8] were -4.74% (inactive) and 0.48% (inactive), respectively.
For the compound `COc1ccccc1C1c2c(oc3ccc(Cl)cc3c2=O)C(=O)N1c1cc(C)on1` (stereo not given), the viability in test [1] was 86.5%; in test [3], 86.5% (inactive); in test [4], 70.7% (inactive); in test [5], 72.2% (inactive); in test [6] (setting [9]) it was 75.7%; in test [6] (setting [10]) it was 72.2%. For the same compound, in test [2], the Her2 level was 82.5% (inactive). Also, the differential viability (reversal) in test [6] (H69AR cells + 2 uM doxorubicin) is -3.51% (inactive). In addition, the inhibition in test [7] was -2.93% (inactive); in test [8] it was 8.71% (inactive).
Take `CCn1c(=O)n(CC(=O)N(C)Cc2ccccc2)c(=O)c2ccccc21`: the viability in test [1] is 110%; in test [3], 110% (inactive); in test [4], 75.7% (inactive); in test [5], 91.8% (inactive); in test [6] (setting [9]), 90.8%; in test [6] (setting [10]), 91.8%. Further, the Her2 level in test [2] was 93.5% (inactive). Besides, the differential viability (reversal) in test [6] (H69AR cells + 2 uM doxorubicin) was 1.03% (inactive). The inhibition in test [7] was 1.18% (inactive); in test [8], -0.48% (inactive).
As to `c1ccc(CN2C3=NCCCN3c3ccccc32)cc1`, the viability in test [1] is 79%; in test [3] it was 79% (inactive); in test [4], 82.9% (inactive); in test [5], 91.2% (inactive); in test [6] (setting [9]), 83%; in test [6] (setting [10]), 91.2%. In addition, in test [2], the Her2 level was 84% (inactive). For the same compound, the differential viability (reversal) in test [6] (H69AR cells + 2 uM doxorubicin) is 8.3% (inactive). The values for the inhibition in test [7] and in test [8] were -1.43% (inactive) and -3.65% (inactive), respectively.
Consider `Cn1ccnc1SCCC#N`, for which the viability in test [1] was 100%; in test [3], 100% (inactive); in test [4], 92.5% (inactive); in test [5] it was 99% (inactive); in test [6] (setting [9]) it was 97.3%; in test [6] (setting [10]) it was 99%. For the same compound, the Her2 level in test [2] was 89.5% (inactive). For the same compound, in test [6] (H69AR cells + 2 uM doxorubicin), the differential viability (reversal) was 1.65% (inactive). Also, the inhibition is -2% (inactive) in test [7] and 11% (inactive) in test [8].
As for `O=c1c2cc(N3CCOCC3)ccc2[nH]c(=S)n1CCCN1CCCCC1`, the viability was 83.5% in test [1]; 83.5% (inactive) in test [3]; 84.9% (inactive) in test [4]; 95.9% (inactive) in test [5]; 91.2% in test [6] (setting [9]); 95.9% in test [6] (setting [10]). In addition, the Her2 level in test [2] was 93.5% (inactive). In test [6] (H69AR cells + 2 uM doxorubicin), the differential viability (reversal) is 4.74% (inactive). Moreover, the inhibition in test [7] was -4.59% (inactive); in test [8], -8.36% (inactive).
On to `COc1ccc(C(=O)Cn2c(N3CCCCC3)nc3c2c(=O)n(C)c(=O)n3C)cc1OC`, for which the viability is 94% in test [1]; 94% (inactive) in test [3]; 83.9% (inactive) in test [4]; 92.7% (inactive) in test [5]; 99.1% in test [6] (setting [9]); 92.7% in test [6] (setting [10]). Moreover, the Her2 level in test [2] is 98.5% (inactive). The differential viability (reversal) in test [6] (H69AR cells + 2 uM doxorubicin) was -6.42% (inactive). Besides, the values for the inhibition in test [7] and in test [8] were 1.18% (inactive) and -1.48% (inactive), respectively.
In the case of `COC(=O)CC1C(=O)NCCN1C(=O)NC1CCCCC1` (stereo not given), the viability was 94% in test [1]; 94% (inactive) in test [3]; 104% (inactive) in test [4]; 98.8% (inactive) in test [5]; 91.7% in test [6] (setting [9]); 98.8% in test [6] (setting [10]). Further, in test [2], the Her2 level was 114% (inactive). In test [6] (H69AR cells + 2 uM doxorubicin), the differential viability (reversal) was 7.06% (inactive). For the same compound, the inhibition was -9.59% (inactive) in test [7] and -6.98% (inactive) in test [8].
Regarding `COCCn1nnnc1C(c1cc2cc(OC)ccc2[nH]c1=O)N1CCC(Cc2ccccc2)CC1` (stereo not given), the viability in test [1] was 124%; in test [3] it was 124% (inactive); in test [4] it was 65.4% (inactive); in test [5], 9.35% (active); in test [6] (setting [9]) it was 24.8%; in test [6] (setting [10]), 9.35%. The Her2 level in test [2] was 80% (inactive). In addition, the differential viability (reversal) in test [6] (H69AR cells + 2 uM doxorubicin) was -15.4% (inactive). Further, the inhibition is -7.87% (inactive) in test [7] and -2.38% (inactive) in test [8].
Take `CCN(c1cccc(C(F)(F)F)c1)S(=O)(=O)c1ccc2c(c1)CCN2C(=O)C1CC1`: the viability was 99% in test [1]; 99% (inactive) in test [3]; 65.8% (inactive) in test [4]; 82.5% (inactive) in test [5]; 82.9% in test [6] (setting [9]); 82.5% in test [6] (setting [10]). Also, the Her2 level in test [2] is 120% (inactive). Further, the differential viability (reversal) in test [6] (H69AR cells + 2 uM doxorubicin) was -0.405% (inactive). In addition, the inhibition in test [7] is -3.42% (inactive); in test [8] it was -1% (inactive).
Regarding `CN(C)c1ccc(NC(=O)CSCc2nc3c(nnn3Cc3ccc(F)cc3)c(=O)[nH]2)cc1`, the viability in test [1] was 89.5%; in test [3] it was 89.5% (inactive); in test [4] it was 110% (inactive); in test [5] it was 94% (inactive); in test [6] (setting [9]) it was 89.7%; in test [6] (setting [10]), 94%. Also, in test [2], the Her2 level was 83.5% (inactive). Moreover, the differential viability (reversal) in test [6] (H69AR cells + 2 uM doxorubicin) was 4.32% (inactive). In addition, the inhibition in test [7] is -6.49% (inactive); in test [8], 0% (inactive).
For `COC(=O)c1cc(Br)c(=O)n(Cc2cccnc2)c1`, the viability in test [1] was 108%; in test [3] it was 108% (inactive); in test [4], 95.9% (inactive); in test [5], 97.3% (inactive); in test [6] (setting [9]), 80.3%; in test [6] (setting [10]), 97.3%. Further, in test [2], the Her2 level was 81.5% (inactive). Besides, the differential viability (reversal) in test [6] (H69AR cells + 2 uM doxorubicin) was 17% (inactive). Also, the results for the inhibition in test [7] and in test [8] were -3.95% (inactive) and 0.18% (inactive), respectively.
Regarding `COc1ccc(C(=O)N(CCN2CCOCC2)CC(=O)NC2CCCC2)cc1OC`, the viability in test [1] was 83.5%; in test [3], 83.5% (inactive); in test [4], 111% (inactive); in test [5], 91.6% (inactive); in test [6] (setting [9]), 92.4%; in test [6] (setting [10]), 91.6%. In addition, the Her2 level in test [2] is 106% (inactive). Besides, in test [6] (H69AR cells + 2 uM doxorubicin), the differential viability (reversal) is -0.805% (inactive). The inhibition is -0.8% (inactive) in test [7] and 8.36% (inactive) in test [8].
Take `CCC(OC(=O)c1cccs1)C(=O)NCc1ccco1` (stereo not given): the viability is 103% in test [1]; 103% (inactive) in test [3]; 98.6% (inactive) in test [4]; 91.4% (inactive) in test [5]; 82% in test [6] (setting [9]); 91.4% in test [6] (setting [10]). Also, the Her2 level in test [2] was 93% (inactive). In addition, the differential viability (reversal) in test [6] (H69AR cells + 2 uM doxorubicin) was 9.38% (inactive). Moreover, the inhibition is -2.86% (inactive) in test [7] and 1.97% (inactive) in test [8].
